The source made the active and inactive calls.
How the values were obtained:
[Candida] auris [1] = Antifungal activity against Candida auris AR Bank # 385 assessed as fungal growth inhibition by double dilution method; type: functional; conditions: Candidozyma auris
How it was run: (§1)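 Broth microdilution after CLSI M27-A3/M38-A2 with minor changes. Single colony grown overnight in YPD at 35 °C, 200 rpm. Compound final range 0.06-31.3 µg/mL; incubated 48 h at 35 °C.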

[Candida] auris [2] = Antifungal activity against Candida auris AR Bank # 383 assessed as fungal growth inhibition by double dilution method; type: functional; conditions: Candidozyma auris; how it was run: as §1
Kodamaea ohmeri = assay: Antifungal activity against Kodamaea ohmeri AR Bank # 396 assessed as fungal growth inhibition by double dilution method; type: functional; how it was run: as §1
Candida albicans [3] = assay: Antifungal activity against itraconazole/fluconazole susceptible Candida albicans ATCC MYA-2876 assessed as fungal growth inhibition by double dilution method; type: functional
How it was run: (§2)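 Broth microdilution after CLSI M27-A3/M38-A2 with minor modifications. A single colony was grown overnight in YPD at 35 °C with shaking at 200 rpm. Cells were mixed 1:1 with compound (final 0.06-31.3 µg/mL, from DMSO stocks) and incubated 48 h at 35 °C.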

[Candida] haemuloni [4] = Antifungal activity against Candida haemulonii AR Bank # 395 assessed as fungal growth inhibition by double dilution method; type: functional; conditions: Candidozyma haemuli; how it was run: as §1
Pichia kudriavzevii [5] = assay: Antifungal activity against Pichia kudriavzevii AR Bank # 397 assessed as fungal growth inhibition by double dilution method; type: functional; how it was run: as §1
Candida albicans [6] = assay: Antifungal activity against itraconazole/fluconazole resistant Candida albicans ATCC 90819 assessed as fungal growth inhibition by double dilution method; type: functional; how it was run: as §2
[Candida] auris [7] = Antifungal activity against Candida auris AR Bank # 384 assessed as fungal growth inhibition by double dilution method; type: functional; conditions: Candidozyma auris; how it was run: as §1
HEK293 = assay: Cytotoxicity against human HEK-293 cells assessed as reduction in cell viability at 31.3 microg/ml; type: toxicity, cell-based; conditions: dose 31.3 µg/ml
How it was run: (§3)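 Cells in DMEM with 10% FBS and 1% Pen/Strep, seeded at 10,000 cells/well and held overnight at 37 °C, 5% CO2. Compounds added at final 31.3-0.12 µg/mL (0.05% DMSO vehicle) for 24 h. Resazurin then added for 6 h; fluorescence read at ex 560/em 590. Triton X-100 1% as positive control; values normalized to vehicle. Run in quadruplicate.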

Aspergillus fumigatus [8] = assay: Antifungal activity against Aspergillus fumigatus NRRL 5109 assessed as fungal growth inhibition by double dilution method; type: functional
[Candida] auris [9] = Antifungal activity against Candida auris AR Bank # 388 assessed as fungal growth inhibition by double dilution method; type: functional; conditions: Candidozyma auris; how it was run: as §1
Candida albicans [10] = assay: Antifungal activity against itraconazole/fluconazole resistant Candida albicans ATCC MYA-1003 assessed as fungal growth inhibition by double dilution method; type: functional; how it was run: as §2
[Candida] auris [11] = Antifungal activity against Candida auris AR Bank # 387 assessed as fungal growth inhibition by double dilution method; type: functional; conditions: Candidozyma auris; how it was run: as §1
Candida duobushaemulonii [12] = assay: Antifungal activity against Candida duobushaemulonii AR Bank # 394 assessed as fungal growth inhibition by double dilution method; type: functional; conditions: Candidozyma duobushaemuli; how it was run: as §1
J774.A1 = assay: Cytotoxicity against J774A.1 cells assessed as reduction in cell viability at 31.3 microg/ml; type: toxicity, cell-based; conditions: mouse, dose 31.3 µg/ml; how it was run: as §3
Nakaseomyces glabratus [13] = assay: Antifungal activity against Candida glabrata ATCC 2001 assessed as fungal growth inhibition by double dilution method; type: functional; how it was run: as §1
[Candida] auris [14] = Antifungal activity against Candida auris AR Bank # 382 assessed as fungal growth inhibition by double dilution method; type: functional; conditions: Candidozyma auris; how it was run: as §1
Saccharomyces cerevisiae [15] = assay: Antifungal activity against Saccharomyces cerevisiae AR Bank # 400 assessed as fungal growth inhibition by double dilution method; type: functional; how it was run: as §1
[Candida] auris [16] = Antifungal activity against Candida auris AR Bank # 389 assessed as fungal growth inhibition by double dilution method; type: functional; conditions: Candidozyma auris; how it was run: as §1
HepG2 = assay: Cytotoxicity against human HepG2 cells assessed as reduction in cell viability upto 31.3 microg/ml; type: toxicity, cell-based; conditions: dose < 31.3 µg/ml; how it was run: as §3
Candida albicans [17] = assay: Antifungal activity against Candida albicans ATCC 10231 assessed as fungal growth inhibition by double dilution method; type: functional; how it was run: as §1
[Candida] haemuloni [18] = Antifungal activity against Candida haemulonii AR Bank # 393 assessed as fungal growth inhibition by double dilution method; type: functional; conditions: Candidozyma haemuli; how it was run: as §1
Candida duobushaemulonii [19] = assay: Antifungal activity against Candida duobushaemulonii AR Bank # 391 assessed as fungal growth inhibition by double dilution method; type: functional; conditions: Candidozyma duobushaemuli; how it was run: as §1
Aspergillus terreus = assay: Antifungal activity against Aspergillus terreus ATCC MYA-3633 assessed as fungal growth inhibition by double dilution method; type: functional
Aspergillus flavus = assay: Antifungal activity against Aspergillus flavus ATCC MYA-3631 assessed as fungal growth inhibition by double dilution method; type: functional
Pichia kudriavzevii [20] = assay: Antifungal activity against Pichia kudriavzevii ATCC 6258 assessed as fungal growth inhibition by double dilution method; type: functional; how it was run: as §1
Candida albicans [21] = assay: Antifungal activity against itraconazole/fluconazole resistant Candida albicans ATCC MYA-1237 assessed as fungal growth inhibition by double dilution method; type: functional; how it was run: as §2
Saccharomyces cerevisiae [22] = assay: Antifungal activity against Saccharomyces cerevisiae AR Bank # 399 assessed as fungal growth inhibition by double dilution method; type: functional; how it was run: as §1
[Candida] auris [23] = Antifungal activity against Candida auris AR Bank # 386 assessed as fungal growth inhibition by double dilution method; type: functional; conditions: Candidozyma auris; how it was run: as §1
[Candida] auris [24] = Antifungal activity against Candida auris AR Bank # 381 assessed as fungal growth inhibition by double dilution method; type: functional; conditions: Candidozyma auris; how it was run: as §1
Aspergillus fumigatus [25] = assay: Antifungal activity against Aspergillus fumigatus NRRL 163 assessed as fungal growth inhibition by double dilution method; type: functional
[Candida] auris [26] = Antifungal activity against Candida auris AR Bank # 0390 assessed as fungal growth inhibition by double dilution method; type: functional; conditions: Candidozyma auris; how it was run: as §1
Aspergillus nidulans = assay: Antifungal activity against Aspergillus nidulans ATCC 38163 assessed as fungal growth inhibition by double dilution method; type: functional
Candida duobushaemulonii [27] = assay: Antifungal activity against Candida duobushaemulonii AR Bank # 392 assessed as fungal growth inhibition by double dilution method; type: functional; conditions: Candidozyma duobushaemuli; how it was run: as §1
Aspergillus fumigatus [28] = assay: Antifungal activity against Aspergillus fumigatus NRRL 6113 assessed as fungal growth inhibition by double dilution method; type: functional
Candida albicans [29] = assay: Antibiofilm activity against Candida albicans ATCC 10231 assessed as reduction in biofilm production at 1.96 to 3.9 microg/ml by biofilm formation assay; type: functional, organism-based; conditions: dose 1.96-3.9 µg/ml
Candida albicans [30] = assay: Antifungal activity against itraconazole/fluconazole susceptible Candida albicans ATCC MYA-2310 assessed as fungal growth inhibition by double dilution method; type: functional; how it was run: as §2
[Candida] auris [31] = Antifungal activity against Candida auris AR Bank # 390 assessed as fungal growth inhibition by double dilution method; type: functional; conditions: Candidozyma auris; how it was run: as §1
Cryptococcus neoformans = assay: Antifungal activity against Cryptococcus neoformans ATCC MYA-895 assessed as fungal growth inhibition by double dilution method; type: functional; how it was run: as §1
Clavispora lusitaniae = assay: Antifungal activity against Clavispora lusitaniae AR Bank # 398 assessed as fungal growth inhibition by double dilution method; type: functional; how it was run: as §1
[Candida] auris [32] = Antifungal activity against Candida auris AR Bank # 0384 assessed as fungal growth inhibition by double dilution method; type: functional; conditions: Candidozyma auris; how it was run: as §1
Nakaseomyces glabratus [33] = assay: Antifungal activity against Candida glabrata ATCC 22019 assessed as fungal growth inhibition by double dilution method; type: functional; how it was run: as §1
Candida albicans [34] = assay: Antifungal activity against Candida albicans ATCC 64124 assessed as fungal growth inhibition by double dilution method; type: functional; how it was run: as §2

O=C(NNc1cccc(F)c1)c1ccccn1
7.8 µg/mL: MIC (Aspergillus flavus)
0.98 µg/mL: MIC ([Candida] auris [1]) | MIC (Candida albicans [3]) | MIC (Candida albicans [10]) | MIC ([Candida] auris [14]) | MIC (Candida albicans [21]) | MIC (Clavispora lusitaniae) | MIC (Candida albicans [34])
Non-Toxic: Activity (HEK293) | Activity (J774.A1) | Activity (HepG2)
0.12 µg/mL: MIC ([Candida] auris [16]) | MIC ([Candida] haemuloni [18]) | MIC (Cryptococcus neoformans)
≤ 0.06 µg/mL: MIC ([Candida] haemuloni [4]) | MIC (Candida albicans [17])
1.95 µg/mL: MIC ([Candida] auris [2]) | MIC ([Candida] auris [7]) | MIC (Nakaseomyces glabratus [13]) | MIC (Saccharomyces cerevisiae [15]) | MIC (Aspergillus terreus) | MIC (Saccharomyces cerevisiae [22]) | MIC (Candida albicans [30]) | MIC ([Candida] auris [32]) | MIC (Nakaseomyces glabratus [33])
active: Activity (Candida albicans [29])
0.49 µg/mL: MIC (Candida albicans [6]) | MIC ([Candida] auris [9]) | MIC ([Candida] auris [11]) | MIC (Candida duobushaemulonii [12]) | MIC (Candida duobushaemulonii [19]) | MIC ([Candida] auris [23]) | MIC ([Candida] auris [24]) | MIC (Aspergillus nidulans)
0.24 µg/mL: MIC (Kodamaea ohmeri) | MIC (Pichia kudriavzevii [5]) | MIC (Pichia kudriavzevii [20]) | MIC ([Candida] auris [26]) | MIC (Candida duobushaemulonii [27]) | MIC ([Candida] auris [31])
> 31.3 µg/mL: MIC (Aspergillus fumigatus [8]) | MIC (Aspergillus fumigatus [25]) | MIC (Aspergillus fumigatus [28])

COc1ccc(NNC(=O)c2cnccn2)cc1
> 31.3 µg/mL: MIC (Aspergillus terreus) | MIC (Aspergillus flavus)
3.9 µg/mL: MIC (Nakaseomyces glabratus [33])
31.3 µg/mL: MIC (Aspergillus fumigatus [8]) | MIC (Aspergillus fumigatus [25]) | MIC (Aspergillus fumigatus [28])
Non-Toxic: Activity (HEK293) | Activity (J774.A1) | Activity (HepG2)
0.98 µg/mL: MIC ([Candida] auris [1]) | MIC ([Candida] auris [2]) | MIC (Kodamaea ohmeri) | MIC (Candida albicans [6]) | MIC ([Candida] auris [7]) | MIC ([Candida] auris [9]) | MIC (Nakaseomyces glabratus [13]) | MIC ([Candida] auris [14]) | MIC (Saccharomyces cerevisiae [15]) | MIC ([Candida] auris [16]) | MIC (Pichia kudriavzevii [20]) | MIC (Candida albicans [21]) | MIC (Saccharomyces cerevisiae [22]) | MIC (Aspergillus nidulans) | MIC ([Candida] auris [31]) | MIC (Cryptococcus neoformans) | MIC (Clavispora lusitaniae) | MIC (Candida albicans [34])
0.24 µg/mL: MIC ([Candida] haemuloni [18])
1.95 µg/mL: MIC (Candida albicans [3]) | MIC (Candida albicans [10]) | MIC ([Candida] auris [11]) | MIC ([Candida] auris [24]) | MIC (Candida albicans [30])
0.49 µg/mL: MIC ([Candida] haemuloni [4]) | MIC (Pichia kudriavzevii [5]) | MIC (Candida duobushaemulonii [12]) | MIC (Candida albicans [17]) | MIC (Candida duobushaemulonii [19]) | MIC ([Candida] auris [23]) | MIC ([Candida] auris [26]) | MIC (Candida duobushaemulonii [27]) | MIC ([Candida] auris [32])

O=C(NNc1cccc(Cl)c1)c1cnccn1
3.9 µg/mL: MIC (Candida albicans [6]) | MIC (Nakaseomyces glabratus [13])
7.8 µg/mL: MIC (Candida albicans [30])
> 31.3 µg/mL: MIC (Aspergillus fumigatus [8]) | MIC (Aspergillus flavus) | MIC (Aspergillus fumigatus [25]) | MIC (Aspergillus fumigatus [28])
0.98 µg/mL: MIC ([Candida] auris [7]) | MIC (Candida albicans [10]) | MIC (Saccharomyces cerevisiae [15]) | MIC (Aspergillus terreus) | MIC (Candida albicans [21]) | MIC (Saccharomyces cerevisiae [22]) | MIC ([Candida] auris [26]) | MIC (Aspergillus nidulans)
0.12 µg/mL: MIC (Kodamaea ohmeri) | MIC (Pichia kudriavzevii [5]) | MIC (Candida duobushaemulonii [12]) | MIC ([Candida] auris [14]) | MIC (Candida duobushaemulonii [27])
0.24 µg/mL: MIC ([Candida] auris [1]) | MIC ([Candida] auris [2]) | MIC ([Candida] haemuloni [4]) | MIC ([Candida] auris [9]) | MIC ([Candida] auris [11]) | MIC ([Candida] auris [16]) | MIC (Candida albicans [17]) | MIC ([Candida] haemuloni [18]) | MIC (Candida duobushaemulonii [19]) | MIC (Pichia kudriavzevii [20]) | MIC (Cryptococcus neoformans)
≤ 0.06 µg/mL: MIC ([Candida] auris [23])
0.49 µg/mL: MIC ([Candida] auris [24]) | MIC ([Candida] auris [31]) | MIC (Clavispora lusitaniae)
1.95 µg/mL: MIC (Candida albicans [3]) | MIC ([Candida] auris [32]) | MIC (Nakaseomyces glabratus [33]) | MIC (Candida albicans [34])
Non-Toxic: Activity (HEK293) | Activity (J774.A1) | Activity (HepG2)
